Measurements taken from ChEMBL document CHEMBL1128532, “Antidiabetic agents: a new class of reversible carnitine palmitoyltransferase I inhibitors” (J Med Chem, 1995).
pIC50, pKi: −log10 of the molar value. Values joined by “and” are separate entries in the source; they are usually repeats but may differ in a detail not shown here. Equal values may be shown once.

Legend:
Rattus norvegicus [1] = species on record: Rattus norvegicus; assay: Inhibition of production of ketones in rat liver hepatocytes from 18 hr fasted rats; format: functional; conditions: Hepatocyte
Procedure, shortened: (§1)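 Fatty acid oxidation was read as the fall in ketone production, tested in rat liver homogenates and in hepatocytes isolated from 18 h fasted rats. IC50 ± SE was taken from concentration-response data. Where no reasonable dose response was seen, the highest dose tested is given instead.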

Rattus norvegicus [2] = assay: Blood glucose level in NIDDM rats after 11 days of treatment at a dose 21.9 mg/kg/d Blood samples taken 6 hr post-dose in a 6 hr fasted state; format: functional
Procedure, shortened: (§2)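 NIDDM model: fat-fed, low-dose streptozotocin-treated rats. Oral gavage once daily for 11 days at 0 to 87.5 mg/kg/d. Blood sampled 6 h post-dose, with rats in a 6 h fasted state. Blood glucose reported in mg/dL as mean ± error. Significance tested against vehicle control (p<0.05, p<0.01).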

Rattus norvegicus [3] = assay: Blood glucose level in NIDDM rats after 11 days of treatment at a dose 21.9 […] Blood samples taken 6 hr post-dose in a 6 hr fasted state; format: functional; procedure, shortened: as §2
[4] = target: T1, Carnitine O-palmitoyltransferase 1, liver isoform (Rattus norvegicus, UniProt P32198); assay: In vitro inhibition of carnitine palmitoyltransferase I with respect to palmitoyl CoA in rat
T1 sequence (P32198 whole entry): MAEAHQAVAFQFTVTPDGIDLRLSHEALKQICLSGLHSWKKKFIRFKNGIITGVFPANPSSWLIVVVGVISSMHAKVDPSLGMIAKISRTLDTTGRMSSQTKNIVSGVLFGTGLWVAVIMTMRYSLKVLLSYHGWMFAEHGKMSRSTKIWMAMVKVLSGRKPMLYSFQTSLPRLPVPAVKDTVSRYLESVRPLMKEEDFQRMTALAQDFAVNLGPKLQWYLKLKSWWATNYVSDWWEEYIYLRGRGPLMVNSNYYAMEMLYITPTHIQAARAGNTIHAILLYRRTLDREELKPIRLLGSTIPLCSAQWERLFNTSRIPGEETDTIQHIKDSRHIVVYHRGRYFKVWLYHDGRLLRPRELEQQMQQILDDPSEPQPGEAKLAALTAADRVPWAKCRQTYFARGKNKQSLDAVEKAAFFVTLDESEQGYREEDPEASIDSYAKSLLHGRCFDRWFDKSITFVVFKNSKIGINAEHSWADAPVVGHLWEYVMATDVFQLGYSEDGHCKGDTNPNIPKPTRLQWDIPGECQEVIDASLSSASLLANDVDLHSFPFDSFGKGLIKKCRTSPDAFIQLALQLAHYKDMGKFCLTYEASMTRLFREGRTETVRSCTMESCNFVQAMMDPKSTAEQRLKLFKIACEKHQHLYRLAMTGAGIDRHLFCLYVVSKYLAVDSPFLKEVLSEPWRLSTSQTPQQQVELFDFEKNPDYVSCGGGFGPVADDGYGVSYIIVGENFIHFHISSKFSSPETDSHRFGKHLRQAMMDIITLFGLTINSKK

Rattus norvegicus [5] = species on record: Rattus norvegicus; assay: Blood glucose level in NIDDM rats after 11 days of treatment Blood samples taken 6 hr post-dose in a 6 hr fasted state.; format: functional; procedure, shortened: as §2
Rattus norvegicus [6] = assay: Blood glucose level in NIDDM rats after 11 days of treatment at a dose 32.9 mg/kg/d Blood samples taken 6 hr post-dose in a 6 hr fasted state; format: functional; procedure, shortened: as §2
Rattus norvegicus [7] = assay: Blood glucose level in NIDDM rats after 11 days of treatment at a dose 0 mg/kg/d Blood samples taken 6 hr post-dose in a 6 hr fasted state; format: functional; procedure, shortened: as §2
Rattus norvegicus [8] = species on record: Rattus norvegicus; assay: Inhibition of production of ketones in rat liver homogenates; format: functional; procedure, shortened: as §1

pIC50 (Rattus norvegicus [8])	SMILES	pIC50 (Rattus norvegicus [1])	further results
4.44	CCCCCCCCCCCCCCCP(=O)([O-])O[C@H](CC(=O)O)C[N+](C)(C)C	5.52	–
< 3.52	CCCCCCCCCCCCCCOP(=O)([O-])O[C@@H](CC(=O)O)C[N+](C)(C)C	3.66	–
< 4.00	CCCCCCCCCCCCCCCP(=O)([O-])O[C@@H](CC(=O)O)C[N+](C)(C)C	< 3.52	–
5.89	CCCCCCCCCCCCCCCC(=O)NC(CC(=O)[O-])C[N+](C)(C)C (configuration not stated)	5.92	–

Further lines, the compound ahead of its results:

SMILES	pIC50 (Rattus norvegicus [8])	pIC50 (Rattus norvegicus [1])	further results
CCCCCCCCCCCCCCOP(=O)([O-])O[C@H](CC(=O)O)C[N+](C)(C)C	4.55	5.47	Glucose level (Rattus norvegicus [2]): 164 mg/dL; Glucose level (Rattus norvegicus [3]): 164 mg/dL; pKi [4]: 5.44; Glucose level (Rattus norvegicus [5]): 197 mg/dL; Glucose level (Rattus norvegicus [6]): 179 mg/dL and 93 mg/dL; Glucose level (Rattus norvegicus [7]): 197 mg/dL
CCCCCCCCCCCCCCCP(=O)([O-])NC(CC(=O)O)C[N+](C)(C)C (configuration not stated)	< 4.00	< 3.52	–
CCCCCCCCCCCCCCP(=O)([O-])CC(CC(=O)O)C[N+](C)(C)C (configuration not stated)	< 3.52	< 3.52	–
CCCCCCCCCCCCCCOP(=O)([O-])N[C@H](CC(=O)O)C[N+](C)(C)C	4.62	4.34	–
